Measured values: ChEMBL document CHEMBL3739352, “Anticonvulsant activity, crystal structures, and preliminary safety evaluation of N-trans-cinnamoyl derivatives of selected (un)modified aminoalkanols” (Eur J Med Chem, 2016)
Calls of active or inactive are those of the source. No cut-off for these calls is given here.

Tests used:
Rattus norvegicus [1] = assay: Anticonvulsant activity in Sprague-Dawley rat assessed as protection against maximal electroshock-induced seizures at 30 mg/kg, po after 1 hr; type: functional, organism-based
How it was run: (§1)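 Sprague-Dawley rats were given 30 mg/kg p.o. in 0.5% methylcellulose. Maximal electroshock was applied at 0.25, 0.5, 1.0, 2.0 and 4 h after dosing. Results are reported as number of rats protected / number tested.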

Rattus norvegicus [2] = assay: Neurotoxicity in Sprague-Dawley rat at 30 mg/kg, po after 0.25 hrs; type: toxicity, organism-based; conditions: in vivo
How it was run: (§2)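 Sprague-Dawley rats were given 30 mg/kg orally in 0.5% methylcellulose. Neurotoxicity was checked at 0.25, 0.5, 1.0, 2.0 and 4 h after dosing. Results are given as number of rats showing neurotoxicity/number tested.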

Rattus norvegicus [3] = assay: Anticonvulsant activity in Sprague-Dawley rat assessed as protection against maximal electroshock-induced seizures at 30 mg/kg, po after 4 hrs; type: functional, organism-based; how it was run: as §1
Rattus norvegicus [4] = assay: Neurotoxicity in Sprague-Dawley rat at 30 mg/kg, po after 2 hrs; type: toxicity, organism-based; conditions: in vivo; how it was run: as §2
Rattus norvegicus [5] = assay: Anticonvulsant activity in Sprague-Dawley rat assessed as protection against maximal electroshock-induced seizures at 30 mg/kg, po after 2 hrs; type: functional, organism-based; how it was run: as §1
[6] = Hepatotoxicity against human HepG2 cells assessed as cell viability at 50 uM after 24 hrs by MTT assay relative to control
[7] = Hepatotoxicity against human HepG2 cells assessed as cell viability at 100 uM after 24 hrs by MTT assay relative to control
[8] = Protection index, ratio of TD50 for neurotoxicity in ip dosed albino Carworth Farms No.1 mouse to ED50 for anticonvulsant activity in ip dosed albino Carworth Farms No.1 mouse assessed as protection against maximal electroshock-induced seizures; type: toxicity, organism-based; conditions: in vivo, read-out: Ratio TD50/ED50
How it was run: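 Graded i.p. doses in 0.5% methylcellulose were given to albino Carworth Farms No.1 mice. ED50 was determined in MES, scPTZ or 6-Hz (32 mA) tests, and TD50 by rotarod. PI was calculated as TD50/ED50.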

Mus musculus [9] = assay: Anticonvulsant activity in albino Carworth Farms No.1 mouse assessed as protection against 6-Hz electroshock-induced seizures at 100 mg/kg, ip after 1 hr; type: functional, organism-based
How it was run: (§3)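 Carworth Farms No.1 albino mice were dosed i.p. at 100 mg/kg (0.5% methylcellulose solution or suspension). 6-Hz seizures were induced at 32 mA at 0.25, 0.5, 1.0, 2.0 and 4 h after injection. Results are given as animals protected / animals tested.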

HepG2 = assay: Cytotoxicity against human HepG2 cells assessed as change in cell morphology after 48 hrs by inverted microscopic analysis; type: cell-based; conditions: hepg2, 48 h
How it was run: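 HepG2 cells in EMEM with 10% FBS and antibiotics were seeded at 5 × 10⁴ cells/cm². After 24 h the medium was replaced with fresh medium with or without compound. After 48 h, cells were imaged under interference modulation contrast at 37 °C, 5% CO₂.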

[10] = Neurotoxicity in ip dosed albino Carworth Farms No.1 mouse after 0.25 hrs by rotarod test; type: toxicity, organism-based; conditions: in vivo
in vitro = conditions: human, HepG2 cells
Rattus norvegicus [11] = assay: Anticonvulsant activity in po dosed Sprague-Dawley rat assessed as protection against subcutaneous dosed pentetrazol-induced seizures after 0.5 hrs; type: functional
How it was run: (§4)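 Sprague-Dawley rats received graded oral doses suspended or dissolved in 0.5% methylcellulose. Challenge was maximal electroshock or subcutaneous pentetrazol at the stated time after dosing.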

[12] = Protection index, ratio of TD50 for neurotoxicity in po dosed Sprague-Dawley rat to ED50 for anticonvulsant activity in po dosed Sprague-Dawley rat assessed as subcutaneous dosed pentetrazol-induced seizures; type: toxicity, organism-based; conditions: in vivo
[13] = Protection index, ratio of TD50 for neurotoxicity in ip dosed albino Carworth Farms No.1 mouse to ED50 for anticonvulsant activity in ip dosed albino Carworth Farms No.1 mouse assessed as protection against subcutaneous dosed pentetrazol-induced seizures; type: toxicity, organism-based; conditions: in vivo, intraperitoneal, read-out: Ratio TD50/ED50
How it was run: (§5)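 Graded i.p. doses in 0.5% methylcellulose were given to albino Carworth Farms No.1 mice. ED50 was determined in MES, scPTZ or 6-Hz (32 mA) tests, and TD50 by rotarod. Both were reported with 95% confidence intervals. PI was calculated as TD50/ED50.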

Mus musculus [14] = assay: Anticonvulsant activity in ip dosed albino Carworth Farms No.1 mouse assessed as protection against subcutaneous dosed pentetrazol-induced seizures after 0.25 hrs; type: functional; conditions: Carworth Farms No.1, 0.25 h
How it was run: (§6)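 Quantitative i.p. evaluation in Carworth Farms No.1 albino mice, with graded doses in 0.5% methylcellulose. MES, scPTZ or 6-Hz (32 mA) seizure tests were run at 0.25 h.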

[15] = Neurotoxicity in po dosed Sprague-Dawley rat after 0.5 hrs by rotarod test; type: toxicity, organism-based; conditions: in vivo
Mus musculus [16] = assay: Anticonvulsant activity in albino Carworth Farms No.1 mouse assessed as protection against 6-Hz electroshock-induced seizures at 100 mg/kg, ip after 0.25 hrs; type: functional, organism-based; how it was run: as §3
Mus musculus [17] = assay: Anticonvulsant activity in albino Carworth Farms No.1 mouse assessed as protection against 6-Hz electroshock-induced seizures at 100 mg/kg, ip after 0.5 hrs; type: functional, organism-based; how it was run: as §3
Mus musculus [18] = assay: Anticonvulsant activity in ip dosed albino Carworth Farms No.1 mouse assessed as protection against maximal electroshock-induced seizures after 0.25 hrs; type: functional; conditions: Carworth Farms No.1, ip; how it was run: as §6
Rattus norvegicus [19] = assay: Anticonvulsant activity in po dosed Sprague-Dawley rat assessed as protection against maximal electroshock-induced seizures after 0.5 hrs; type: functional; how it was run: as §4
Mus musculus [20] = assay: Anticonvulsant activity in ip dosed albino Carworth Farms No.1 mouse assessed as protection against 6-Hz electroshock-induced seizures after 0.25 hrs; type: functional; conditions: Carworth Farms No.1, ip; how it was run: as §6
[21] = Protection index, ratio of TD50 for neurotoxicity in ip dosed albino Carworth Farms No.1 mouse to ED50 for anticonvulsant activity in ip dosed albino Carworth Farms No.1 mouse assessed as protection against 6-Hz electroshock-induced seizures; type: toxicity, organism-based; conditions: in vivo, read-out: Ratio TD50/ED50; how it was run: as §5
Rattus norvegicus [22] = assay: Anticonvulsant activity in po dosed Sprague-Dawley rat assessed as protection against subcutaneous dosed pentetrazol-induced seizures after 1 hr; type: functional; how it was run: as §4
Rattus norvegicus [23] = assay: Anticonvulsant activity in po dosed Sprague-Dawley rat assessed as protection against maximal electroshock-induced seizures after 1 hr; type: functional; how it was run: as §4
[24] = Neurotoxicity in po dosed Sprague-Dawley rat after 1 hr by rotarod test; type: toxicity, organism-based; conditions: in vivo

Q: With O=C(/C=C/c1ccccc1)N1CCC(O)CC1 as the compound, how does the Activity (Rattus norvegicus [1]) read?
A: inactive

Q: What about the Activity (Rattus norvegicus [2]) of the same compound?
A: Non-toxic

Q: And the Activity (Rattus norvegicus [3])?
A: inactive

Q: What about the Activity (Rattus norvegicus [4]) of the same compound?
A: Non-toxic

Q: What about the Activity (Rattus norvegicus [5]) of the same compound?
A: inactive

Q: With CC(O)CNC(=O)/C=C/c1ccccc1 (racemic) as the compound, how does the viability at 24 h, 50 µM [6] read?
A: 92.6%

Q: And the viability at 24 h, 100 µM [7]?
A: 91.9%

Q: What about the selectivity ratio [8] of the same compound?
A: 2.9

Q: What about the Activity (Mus musculus [9]) of the same compound?
A: Active

Q: What about the Activity (Rattus norvegicus [1]) of the same compound?
A: inactive

Q: And the Activity (Rattus norvegicus [2])?
A: Non-toxic

Q: And the Activity (Rattus norvegicus [3])?
A: inactive

Q: What about the Activity (Rattus norvegicus [4]) of the same compound?
A: Non-toxic

Q: And the Activity (HepG2)?
A: Non-toxic

Q: What about the TD50 at 0.25 h [10] of the same compound?
A: 136 mg/kg

Q: What about the viability at 24 h, 50 µM (in vitro) of the same compound?
A: 98%

Q: And the ED50 (Rattus norvegicus [11])?
A: 46.2 mg/kg

Q: And the selectivity ratio [12]?
A: > 10.8

Q: And the selectivity ratio [13]?
A: 1.8

Q: And the ED50 (Mus musculus [14])?
A: 77.1 mg/kg

Q: What about the TD50 at 0.5 h [15] of the same compound?
A: > 500 mg/kg

Q: And the Activity (Mus musculus [16])?
A: Active

Q: What about the Activity (Rattus norvegicus [5]) of the same compound?
A: inactive

Q: And the Activity (Mus musculus [17])?
A: Active

Q: What about the ED50 (Mus musculus [18]) of the same compound?
A: 47.1 mg/kg

Q: And the ED50 (Rattus norvegicus [19])?
A: 22.8 mg/kg

Q: Which results are given for CCC(O)CNC(=O)/C=C/c1ccccc1 (racemic)?
A: viability at 24 h, 50 µM [6]: 89.4%; viability at 24 h, 100 µM [7]: 85.9%; Activity (Mus musculus [9]): inactive; Activity (Rattus norvegicus [1]): inactive; Activity (Rattus norvegicus [2]): Non-toxic; Activity (Rattus norvegicus [3]): inactive; Activity (Rattus norvegicus [4]): Non-toxic; Activity (HepG2): Non-toxic; viability at 24 h, 50 µM (in vitro): 92%; ED50 (Rattus norvegicus [11]): > 250 mg/kg; TD50 at 0.5 h [15]: > 500 mg/kg; Activity (Mus musculus [16]): Active; Activity (Rattus norvegicus [5]): inactive; ED50 (Rattus norvegicus [19]): 41.5 mg/kg

Q: With CC(C)C(CO)NC(=O)/C=C/c1ccccc1 (racemic) as the compound, how does the viability at 24 h, 50 µM [6] read?
A: 89.1%

Q: And the viability at 24 h, 100 µM [7]?
A: 82.2%

Q: What about the Activity (Mus musculus [9]) of the same compound?
A: inactive

Q: And the Activity (Rattus norvegicus [1])?
A: inactive

Q: What about the Activity (Rattus norvegicus [2]) of the same compound?
A: Non-toxic

Q: What about the ED50 (Mus musculus [20]) of the same compound?
A: 106 mg/kg

Q: What about the Activity (Rattus norvegicus [3]) of the same compound?
A: inactive

Q: And the Activity (Rattus norvegicus [4])?
A: Non-toxic

Q: What about the Activity (HepG2) of the same compound?
A: Non-toxic

Q: And the TD50 at 0.25 h [10]?
A: 190 mg/kg

Q: What about the selectivity ratio [21] of the same compound?
A: 1.8

Q: What about the viability at 24 h, 50 µM (in vitro) of the same compound?
A: 93%

Q: What about the Activity (Mus musculus [16]) of the same compound?
A: Active

Q: What about the Activity (Rattus norvegicus [5]) of the same compound?
A: inactive

Q: What about the Activity (Mus musculus [17]) of the same compound?
A: Active

Q: For CC(CO)NC(=O)/C=C/c1ccccc1 (racemic), which viability at 24 h, 50 µM [6] is on record?
A: 95%

Q: And the viability at 24 h, 100 µM [7]?
A: 92.2%

Q: What about the selectivity ratio [8] of the same compound?
A: 2.6

Q: And the Activity (Mus musculus [9])?
A: inactive

Q: What about the Activity (Rattus norvegicus [1]) of the same compound?
A: inactive

Q: What about the Activity (Rattus norvegicus [2]) of the same compound?
A: Non-toxic

Q: And the ED50 (Mus musculus [20])?
A: 60.9 mg/kg

Q: What about the Activity (Rattus norvegicus [3]) of the same compound?
A: inactive

Q: What about the ED50 (Rattus norvegicus [22]) of the same compound?
A: > 250 mg/kg

Q: And the Activity (Rattus norvegicus [4])?
A: Non-toxic

Q: What about the Activity (HepG2) of the same compound?
A: Non-toxic

Q: And the ED50 (Rattus norvegicus [23])?
A: 31 mg/kg

Q: What about the TD50 at 0.25 h [10] of the same compound?
A: 223 mg/kg

Q: And the selectivity ratio [21]?
A: 3.7

Q: What about the viability at 24 h, 50 µM (in vitro) of the same compound?
A: 96%

Q: What about the selectivity ratio [13] of the same compound?
A: 2

Q: And the ED50 (Mus musculus [14])?
A: 110 mg/kg

Q: And the TD50 at 1 h [24]?
A: > 250 mg/kg

Q: What about the Activity (Rattus norvegicus [5]) of the same compound?
A: inactive

Q: What about the ED50 (Mus musculus [18]) of the same compound?
A: 86.6 mg/kg
